The text below walks through data of article PMC6500964 (Cancer Science, 2019).

“Also recorded” adds a separate entry of the source. Read-outs that look alike come from different tables or passages of the source.

Data set [1] has as its system TE‐11 cells. Kind of data set: WST‐8 cell proliferation assay. The data set is classed as cell-based, human. The following applies: for reduced the proliferation of TE‐11 cells by (average ± SD): compared with vehicle‐treated control cells. Summed up: (§1)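 Human ESCC cells, obtained from the Tohoku University or Riken cell banks and authenticated, were seeded at 1‐5 × 10³ cells per well and cultured overnight. They were then exposed for 48 h to the GLUT1-inhibitor test compound (prepared in DMSO), cisplatin, or both, with DMSO-only wells as control. Surviving cells were read by WST‐8 absorbance at 450 nm. Results are mean ± SD of n = 3 replicates, compared by Student's t‐test.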

In data set [2] the test system is TE‐8 cells. The experiment in a line: WST‐8 cell proliferation assay. The data set is classed as cell-based, human. The following applies: for reduced the proliferation of TE‐8 cells by (average ± SD): compared with vehicle‐treated control cells. Put shortly:
as §1

For data set [3], the system named is GLUT1. The following applies: cited from earlier work.
Data set [4] has as its system human lung cancer xenografts. The following applies: nude mouse, daily intraperitoneal injection of 10 mg/kg for 10 weeks; cited from earlier work.
Data set [5] deals with GLUT1. The following applies: cited from earlier work. This is another data set of the same source.
Data set [6] concerns TE‐11 cells. The following applies: read-out: cisplatin IC50 value, high GLUT1 expression, ref GSE36133 and the Genomics of Drug Sensitivity in Cancer; cited from earlier work.
Data set [7] has as its system TE‐8 cells. The following applies: read-out: cisplatin IC50 value, low GLUT1 expression, ref GSE36133 and the Genomics of Drug Sensitivity in Cancer; cited from earlier work.

`O=C(O)C(=O)CBr` [3‐bromopyruvate]: the “proliferation of TE‐11 cells” value with TE‐11 cells [1] (50 μmol/L, data not shown) is “inhibits the proliferation”. Moreover, the “proliferation of TE‐8 cells” value with TE‐8 cells [2] (50 μmol/L, data not shown) is given as “inhibits the proliferation”.
Turning to `Cc1c(NC(=O)c2cc(C(N)=O)nc3cc(F)ccc23)c(C(F)(F)F)nn1Cc1ccc(C#N)cc1` [BAY‐876], the “selectivity and affinity for GLUT1” value in the data set on GLUT1 [3] is “high selectivity and affinity”. Also, in the data set with TE‐11 cells [1] (0.025 nmol/L BAY‐876, 48 h), the “reduced the proliferation of TE‐11 cells by (average ± SD)” value is 51.0% ± 8.2%. Moreover, the “inhibition of proliferation of TE‐11 cells” value in the data set on TE‐11 cells [1] (0.1 nmol/L BAY‐876, 48 h) was “almost complete inhibition; also recorded: strong anti–proliferative effect”. In addition, in the data set on TE‐8 cells [2] (0.025 nmol/L BAY‐876, 48 h), the “reduced the proliferation of TE‐8 cells by (average ± SD)” value is given as 59.9% ± 4.9%. For the same compound, in the data set with TE‐8 cells [2] (0.1 nmol/L BAY‐876, 48 h), the “inhibition of proliferation of TE‐8 cells” value is reported as “almost complete inhibition; also recorded: strong anti–proliferative effect”.
Take `O=C(Oc1cccc(F)c1OC(=O)c1cccc(O)c1)c1cccc(O)c1` [WZB117]: in data set [4], the blood glucose effect result is recorded as “hyperglycemia”; the “lymphocyte and platelet counts” value is “aberrant lymphocyte and platelet counts”; the “reduction in the volume of human lung cancer xenografts” value was greater than 70%. Further, in the data set on GLUT1 [5] (30 μmol/L), the efficacy in vitro entry is recorded as “shown efficacy in vitro”.
As usually defined, the IC50 is the concentration that gives 50% inhibition. Take `N.N.[Cl][Pt][Cl]` [cisplatin]: in the data set on TE‐11 cells [1] (0.5 μmol/L cisplatin, 48 h), the “reduced the proliferation of TE‐11 cells by (average ± SD)” value is on record as 46.0% ± 6.5%. In the data set with TE‐11 cells [1] (0.2 and 0.4 μg/mL cisplatin, 48 h, TE11 cells transfected with GLUT1‐specific siRNA), the “effect of very low doses of cisplatin on proliferation” value was “strong inhibitory effect”. Besides, the half-maximal inhibitory concentration (IC50) was 20.4 µM in the data set on TE‐11 cells [6] and 10.1 µM with TE‐8 cells [7]. Moreover, the “reduced the proliferation of TE‐8 cells by (average ± SD)” value with TE‐8 cells [2] (0.5 μmol/L cisplatin, 48 h) is listed as 79.9% ± 2.3%.
Turning to `Oc1ccc(/C=C/c2cc(O)cc(O)c2)cc1` [resveratrol], the efficacy in vitro entry with GLUT1 [5] (50 μmol/L) is reported as “shown efficacy in vitro”.
